In ChEMBL document CHEMBL4033651, “Exploration of flexible phenylpropylurea scaffold as novel cardiac myosin activators for the treatment of systolic heart failure” (Eur J Med Chem, 2017):

Experiments:
Bos taurus = species on record: Bos taurus; assay: Activation of actin-stimulated bovine cardiac myosin S1 fragment ATPase activity in sarcomere at 10 uM after 10 mins by spectrophotometric analysis
Outline: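 Bovine cardiac S1 myosin with actin thin filament complex at pCa 6.5, in 20 mM Tris HCl pH 7.5, 15 mM KCl, 6 mM MgCl2, 1 mM ATP. Compound at 10 μM, 10 min at room temperature. Stopped with Cytophos reagent; liberated phosphate read at 650 nm. % activity calculated relative to DMSO negative control, blank-corrected.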

Rattus norvegicus [1] = assay: Effect on hemodynamic parameters in Sprague-Dawley rat heart assessed as dPdT min at 64 ug/kg/min (reference value: -4611 mmHg/s); assay type: functional
Rattus norvegicus [2] = assay: Effect on hemodynamic parameters in Sprague-Dawley rat heart assessed as end-systolic pressure at 128 ug/kg/min (reference value: 87.48 mmHg); assay type: functional
Rattus norvegicus [3] = assay: Effect on hemodynamic parameters in Sprague-Dawley rat heart assessed as end-systolic pressure at 64 ug/kg/min (reference value: 87.48 mmHg); assay type: functional
Rattus norvegicus [4] = assay: Effect on hemodynamic parameters in Sprague-Dawley rat heart assessed as end-diastolic pressure at 128 ug/kg/min (reference value: 9.64 mmHg); assay type: functional
Rattus norvegicus [5] = assay: Effect on hemodynamic parameters in Sprague-Dawley rat heart assessed as end-diastolic pressure at 32 ug/kg/min (reference value: 9.64 mmHg); assay type: functional
Rattus norvegicus [6] = assay: Effect on hemodynamic parameters in Sprague-Dawley rat heart assessed as end-systolic pressure at 32 ug/kg/min (reference value: 87.48 mmHg); assay type: functional
Rattus norvegicus [7] = assay: Effect on hemodynamic parameters in Sprague-Dawley rat heart assessed as dPdT min at 128 ug/kg/min (reference value: -4611 mmHg/s); assay type: functional
Rattus norvegicus [8] = assay: Effect on hemodynamic parameters in Sprague-Dawley rat heart assessed as dPdT max at 32 ug/kg/min (reference value: 4162 mmHg/s); assay type: functional
Rattus norvegicus [9] = assay: Positive inotropic activity in Sprague-Dawley rat heart assessed as heart rate at 4 ug/kg/min for 3 mins by echocardiographic analysis (reference value: 281 to 347 bpm); assay type: functional
Rattus norvegicus [10] = assay: Positive inotropic activity in Sprague-Dawley rat heart assessed as ejection fraction at 4 ug/kg/min for 3 mins by echocardiographic analysis (reference value: 67.16 to 85.81%); assay type: functional
Outline: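 Seven-week-old male Sprague-Dawley rats under 1.5 % isoflurane via nosecone. Drug given through a right internal jugular vein central line. Left ventricular fractional shortening and ejection fraction measured by echocardiography with and without sample, expressed as % increase.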

Rattus norvegicus [11] = assay: Effect on hemodynamic parameters in Sprague-Dawley rat heart assessed as dPdT max at 64 ug/kg/min (reference value: 4162 mmHg/s); assay type: functional
Rattus norvegicus [12] = assay: Effect on hemodynamic parameters in Sprague-Dawley rat heart assessed as end-systolic pressure at 8 ug/kg/min (reference value: 87.48 to 97.85 mmHg); assay type: functional
Rattus norvegicus [13] = assay: Effect on hemodynamic parameters in Sprague-Dawley rat heart assessed as dPdT max at 128 ug/kg/min (reference value: 4162 mmHg/s); assay type: functional
Rattus norvegicus [14] = assay: Effect on hemodynamic parameters in Sprague-Dawley rat heart assessed as end-diastolic pressure at 64 ug/kg/min (reference value: 9.64 mmHg); assay type: functional
Rattus norvegicus [15] = assay: Positive inotropic activity in Sprague-Dawley rat heart assessed as left ventricular posterior wall thickness end diastole at 4 ug/kg/min for 3 mins by echocardiographic analysis (reference value: 0.88 to 1.54 mm); assay type: functional
Outline: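 Male Sprague-Dawley rats, seven weeks old, anaesthetised with 1.5 % isoflurane given by nosecone. Compound infused through the right internal jugular vein, used as a central venous line. Left ventricular dimensions measured by echocardiography.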

Rattus norvegicus [16] = assay: Effect on hemodynamic parameters in Sprague-Dawley rat heart assessed as heart rate at 128 ug/kg/min (reference value: 274 bpm); assay type: functional
Rattus norvegicus [17] = assay: Effect on hemodynamic parameters in Sprague-Dawley rat heart assessed as heart rate at 32 ug/kg/min (reference value: 274 bpm); assay type: functional
Rattus norvegicus [18] = assay: Effect on hemodynamic parameters in Sprague-Dawley rat heart assessed as heart rate at 64 ug/kg/min (reference value: 274 bpm); assay type: functional
Rattus norvegicus [19] = assay: Effect on hemodynamic parameters in Sprague-Dawley rat heart assessed as dPdT min at 32 ug/kg/min (reference value: -4611 mmHg/s); assay type: functional
Rattus norvegicus [20] = assay: Effect on hemodynamic parameters in Sprague-Dawley rat heart assessed as end-systolic pressure at 4 ug/kg/min (reference value: 94.65 to 97.85 mmHg); assay type: functional
Rattus norvegicus [21] = assay: Effect on hemodynamic parameters in Sprague-Dawley rat heart assessed as end-diastolic pressure at 2 ug/kg/min (reference value: 7.68 mmHg); assay type: functional
Rattus norvegicus [22] = assay: Effect on hemodynamic parameters in Sprague-Dawley rat heart assessed as heart rate at 2 ug/kg/min (reference value: 322 bpm); assay type: functional
Rattus norvegicus [23] = assay: Effect on hemodynamic parameters in Sprague-Dawley rat heart assessed as dPdT min at 4 ug/kg/min (reference value: -5462 to -4898 mmHg/s); assay type: functional
Rattus norvegicus [24] = assay: Effect on hemodynamic parameters in Sprague-Dawley rat heart assessed as dPdT max at 2 ug/kg/min (reference value: 5214 mmHg/s); assay type: functional
Rattus norvegicus [25] = assay: Effect on hemodynamic parameters in Sprague-Dawley rat heart assessed as end-systolic pressure at 2 ug/kg/min (reference value: 97.85 mmHg); assay type: functional
Rattus norvegicus [26] = assay: Effect on hemodynamic parameters in Sprague-Dawley rat heart assessed as dPdT min at 2 ug/kg/min (reference value: -5462 mmHg/s); assay type: functional
Rattus norvegicus [27] = assay: Effect on hemodynamic parameters in Sprague-Dawley rat heart assessed as dPdT max at 4 ug/kg/min (reference value: 4985 to 5214 mmHg/s); assay type: functional
Rattus norvegicus [28] = assay: Effect on hemodynamic parameters in Sprague-Dawley rat heart assessed as heart rate at 4 ug/kg/min (reference value: 260 to 322 bpm); assay type: functional
Rattus norvegicus [29] = assay: Effect on hemodynamic parameters in Sprague-Dawley rat heart assessed as end-diastolic pressure at 4 ug/kg/min (reference value: 7.68 to 9.83 mmHg); assay type: functional

For `O=C(NCCCc1ccccc1)NCc1ccccc1`, the Activity (Bos taurus) was 53.3%, the Activity (Rattus norvegicus [1]) was -6138 mmHg/s and the Activity (Rattus norvegicus [2]) was 113.24 mmHg. It also gave an Activity (Rattus norvegicus [3]) of 108.41 mmHg, an Activity (Rattus norvegicus [4]) of 24.12 mmHg and an Activity (Rattus norvegicus [5]) of 12.26 mmHg. The Activity (Rattus norvegicus [6]) was 95.74 mmHg, the Activity (Rattus norvegicus [7]) was -6346 mmHg/s and the Activity (Rattus norvegicus [8]) was 4744 mmHg/s. The Activity (Rattus norvegicus [9]) was 395 bpm, the Activity (Rattus norvegicus [10]) was 76.44% and the Activity (Rattus norvegicus [11]) was 5382 mmHg/s. The Activity (Rattus norvegicus [12]) was 96.04 mmHg, the Activity (Rattus norvegicus [13]) was 6146 mmHg/s and the Activity (Rattus norvegicus [14]) was 16.85 mmHg. For the same compound, the Activity (Rattus norvegicus [15]) was 1.62 mm, the Activity (Rattus norvegicus [16]) was 284 bpm and the Activity (Rattus norvegicus [17]) was 268 bpm. It also gave an Activity (Rattus norvegicus [18]) of 277 bpm and an Activity (Rattus norvegicus [19]) of -5375 mmHg/s.

For `COC(=O)N1CCN(Cc2cccc(NC(=O)Nc3ccc(C)nc3)c2F)CC1` [OMECAMTIV MECARBIL], the Activity (Bos taurus) was 58%, the Activity (Rattus norvegicus [20]) was 108.85 mmHg and the Activity (Rattus norvegicus [21]) was 7.65 mmHg. It also gave an Activity (Rattus norvegicus [22]) of 322 bpm, an Activity (Rattus norvegicus [9]) of 368 bpm and an Activity (Rattus norvegicus [23]) of -6516 mmHg/s. For the same compound, the Activity (Rattus norvegicus [10]) was 87.85%, the Activity (Rattus norvegicus [12]) was 104.3 mmHg and the Activity (Rattus norvegicus [15]) was 1.36 mm. The Activity (Rattus norvegicus [24]) was 6320 mmHg/s, the Activity (Rattus norvegicus [25]) was 109.76 mmHg and the Activity (Rattus norvegicus [26]) was -6628 mmHg/s. It also gave an Activity (Rattus norvegicus [27]) of 6645 mmHg/s, an Activity (Rattus norvegicus [28]) of 326 bpm and an Activity (Rattus norvegicus [29]) of 7 mmHg.
